Test results published in ChEMBL document CHEMBL2380248, “Matrix metalloproteinase inhibitors based on the 3-mercaptopyrrolidine core” (J Med Chem, 2013).
Activity calls are given as the source filed them. The calls are words filed in the database; no cut-off is given here.

Experiments:
[1] = target: Matrix metalloproteinase-14 (Homo sapiens, UniProt P50281); test: Inhibition of MMP-14 (unknown origin) using Mca-PLGLDpa-AR-NH2 as substrate preincubated for 30 mins by fluorescence assay; conditions: read-out: Ki(app)
Summary of the method: (§1)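 Fluorogenic assay at 25°C in 50 mM HEPES pH 7.5, 10 mM CaCl2, 200 mM NaCl, 0.01% Brij-35, 5 μM TCEP. Inhibitor in DMSO preincubated 30 min with enzyme (0.2–7 nM), then started with Mca-PLGLDpa-AR-NH2 (4 μL of […] in 50% DMSO); product release followed at λex 328/λem 393 nm.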

Collagenase 3 = Collagenase 3 (Homo sapiens, UniProt P45452); test: Inhibition of MMP-13 (unknown origin) using Mca-PLGLDpa-AR-NH2 as substrate preincubated for 30 mins by fluorescence assay; conditions: read-out: Ki(app); summary of the method: as §1
[2] = target: T1, Matrix metalloproteinase-9 (Homo sapiens, UniProt P14780); test: Inhibition of MMP-9 (unknown origin) using Mca-PLGLDpa-AR-NH2 as substrate preincubated for 30 mins by fluorescence assay; conditions: read-out: Ki(app); summary of the method: as §1
T1 sequence (P14780 whole entry): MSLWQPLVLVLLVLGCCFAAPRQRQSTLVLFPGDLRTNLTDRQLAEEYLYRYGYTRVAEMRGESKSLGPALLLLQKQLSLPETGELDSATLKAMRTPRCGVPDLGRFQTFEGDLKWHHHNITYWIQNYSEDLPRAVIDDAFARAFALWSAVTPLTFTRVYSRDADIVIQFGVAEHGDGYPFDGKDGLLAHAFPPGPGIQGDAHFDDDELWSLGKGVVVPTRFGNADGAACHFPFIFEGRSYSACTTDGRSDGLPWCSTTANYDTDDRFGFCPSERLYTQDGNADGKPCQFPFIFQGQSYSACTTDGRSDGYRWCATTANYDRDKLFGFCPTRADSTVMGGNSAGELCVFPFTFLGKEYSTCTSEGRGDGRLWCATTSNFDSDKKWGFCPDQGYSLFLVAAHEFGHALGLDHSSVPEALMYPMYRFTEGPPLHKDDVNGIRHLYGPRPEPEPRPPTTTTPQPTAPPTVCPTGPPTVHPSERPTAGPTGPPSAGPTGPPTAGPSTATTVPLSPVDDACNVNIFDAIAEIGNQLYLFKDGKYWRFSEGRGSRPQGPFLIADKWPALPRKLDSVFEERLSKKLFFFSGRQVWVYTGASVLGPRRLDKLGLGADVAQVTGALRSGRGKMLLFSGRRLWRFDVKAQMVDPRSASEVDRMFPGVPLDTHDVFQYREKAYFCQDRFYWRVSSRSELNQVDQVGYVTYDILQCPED

Matrilysin = target: T2, Matrilysin (Homo sapiens, UniProt P09237); test: Inhibition of MMP-7 (unknown origin) using Mca-PLGLDpa-AR-NH2 as substrate preincubated for 30 mins by fluorescence assay; conditions: read-out: Ki(app); summary of the method: as §1
T2 sequence (P09237 whole entry): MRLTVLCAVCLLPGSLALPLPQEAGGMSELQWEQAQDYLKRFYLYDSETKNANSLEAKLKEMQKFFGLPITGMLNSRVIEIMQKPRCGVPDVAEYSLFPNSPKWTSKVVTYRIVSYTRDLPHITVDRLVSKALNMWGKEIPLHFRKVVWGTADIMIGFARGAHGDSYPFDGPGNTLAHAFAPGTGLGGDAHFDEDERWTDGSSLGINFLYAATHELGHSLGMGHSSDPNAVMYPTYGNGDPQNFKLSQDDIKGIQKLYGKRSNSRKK

Stromelysin-1 = Stromelysin-1 (Homo sapiens, UniProt P08254); test: Inhibition of MMP-3 (unknown origin) using Mca-PLGLDpa-AR-NH2 as substrate preincubated for 30 mins by fluorescence assay; conditions: read-out: Ki(app); summary of the method: as §1
Chain of Stromelysin-1 (P08254 whole entry): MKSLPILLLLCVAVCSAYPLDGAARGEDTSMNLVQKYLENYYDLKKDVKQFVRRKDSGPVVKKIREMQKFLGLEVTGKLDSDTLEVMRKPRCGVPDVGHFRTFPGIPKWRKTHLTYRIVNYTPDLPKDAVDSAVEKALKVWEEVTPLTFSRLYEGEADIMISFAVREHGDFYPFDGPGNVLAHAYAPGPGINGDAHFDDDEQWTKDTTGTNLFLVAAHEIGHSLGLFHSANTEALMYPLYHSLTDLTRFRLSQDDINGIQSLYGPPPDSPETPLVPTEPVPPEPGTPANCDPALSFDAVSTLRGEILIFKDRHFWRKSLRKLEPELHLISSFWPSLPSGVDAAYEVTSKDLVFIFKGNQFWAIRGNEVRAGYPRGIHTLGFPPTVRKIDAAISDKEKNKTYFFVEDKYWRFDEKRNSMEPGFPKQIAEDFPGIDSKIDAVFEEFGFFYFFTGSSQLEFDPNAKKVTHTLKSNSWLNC

[3] = target: 72 kDa type IV collagenase (Homo sapiens, UniProt P08253); test: Inhibition of MMP-2 (unknown origin) using Mca-PLGLDpa-AR-NH2 as substrate preincubated for 30 mins by fluorescence assay; conditions: read-out: Ki(app); summary of the method: as §1
Chain of 72 kDa type IV collagenase (P08253 whole entry): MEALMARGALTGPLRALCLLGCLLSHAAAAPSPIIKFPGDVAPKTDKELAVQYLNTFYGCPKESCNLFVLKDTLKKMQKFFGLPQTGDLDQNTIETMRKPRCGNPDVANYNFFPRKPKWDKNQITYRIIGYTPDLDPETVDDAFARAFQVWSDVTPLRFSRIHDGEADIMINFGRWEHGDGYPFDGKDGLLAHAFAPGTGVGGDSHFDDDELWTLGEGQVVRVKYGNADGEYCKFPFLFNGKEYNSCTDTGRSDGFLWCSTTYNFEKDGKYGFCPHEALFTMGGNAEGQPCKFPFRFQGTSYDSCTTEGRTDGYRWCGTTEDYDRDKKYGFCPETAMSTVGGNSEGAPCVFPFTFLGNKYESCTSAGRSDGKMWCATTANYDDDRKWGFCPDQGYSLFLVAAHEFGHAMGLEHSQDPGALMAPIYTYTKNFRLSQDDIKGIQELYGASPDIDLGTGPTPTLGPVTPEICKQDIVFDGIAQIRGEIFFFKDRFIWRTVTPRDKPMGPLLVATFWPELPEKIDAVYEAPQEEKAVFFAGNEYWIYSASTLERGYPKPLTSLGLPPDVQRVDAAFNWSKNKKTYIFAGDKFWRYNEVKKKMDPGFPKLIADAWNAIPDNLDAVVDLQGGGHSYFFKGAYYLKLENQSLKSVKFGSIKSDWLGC

Interstitial collagenase = target: T3, Interstitial collagenase (Homo sapiens, UniProt P03956); test: Inhibition of MMP-1 (unknown origin) using Mca-PLGLDpa-AR-NH2 as substrate preincubated for 30 mins by fluorescence assay; conditions: read-out: Ki(app); summary of the method: as §1
T3 sequence (P03956 whole entry): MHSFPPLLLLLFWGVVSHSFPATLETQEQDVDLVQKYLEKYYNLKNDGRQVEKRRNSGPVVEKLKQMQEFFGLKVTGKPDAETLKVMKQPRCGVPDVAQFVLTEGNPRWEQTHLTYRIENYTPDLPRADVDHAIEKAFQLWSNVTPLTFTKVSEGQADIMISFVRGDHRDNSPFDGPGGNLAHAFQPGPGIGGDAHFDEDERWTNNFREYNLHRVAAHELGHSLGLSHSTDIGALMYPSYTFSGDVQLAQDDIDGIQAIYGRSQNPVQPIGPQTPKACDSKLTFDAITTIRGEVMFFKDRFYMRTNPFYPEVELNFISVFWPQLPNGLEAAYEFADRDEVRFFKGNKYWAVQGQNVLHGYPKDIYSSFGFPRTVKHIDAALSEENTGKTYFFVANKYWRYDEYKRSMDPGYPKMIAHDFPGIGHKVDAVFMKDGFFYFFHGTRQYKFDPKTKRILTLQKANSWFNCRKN

[4] = Cytotoxicity against human MSC assessed as cell killing up to 100 uM after 24 hrs by trypan blue staining-based hemocytometric analysis relative to control
Summary of the method: (§2)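 Low-passage hMSCs grown in αMEM with L-glutamine, penicillin, streptomycin, 20% FBS at 37°C, 5% CO2; fed every three days to 75% confluency, then given fresh media with inhibitor (log panel 1 μM to 100 μM, constant final DMSO) for 24 h. Cells washed with PBS, trypsinized, pelleted, Trypan Blue counted by hemocytometer; normalized to control, triplicate, mean ± SEM; >20% killing deemed cytotoxic.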

[5] = Cytotoxicity against human MSC assessed as reduction in cell number at 100 uM after 24 hrs by trypan blue staining-based hemocytometric analysis relative to control; set-up: scale not given: the % may be the effect or the level left; summary of the method: as §2
[6] = Stability of the compound in alpha-modified minimum essential medium at 10000 x IC50 up to 72 hrs in presence of fetal bovine serum; assay type: ADME; conditions: cattle
Summary of the method: (§3)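 Aliquots then incubated 30 min with MMP-9 (final ~1 nM) in HEPES buffer before substrate addition; relative rates (νi/νo) taken in triplicate and plotted versus time; mean ± SEM.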

[7] = target: T1, Matrix metalloproteinase-9; test: Inhibition of MMP-9 (unknown origin) at 10000 x IC50 incubated up to 72 hrs prior to enzyme addition measured after 30 mins in presence of 20% fetal bovine serum; summary of the method: as §3

| Ki [1] [µM] | Ki (Collagenase 3) [µM] | Ki [2] [µM] | Ki (Matrilysin) [µM] | Ki (Stromelysin-1) [µM] | Ki [3] [µM] | Ki (Interstitial collagenase) [µM] | Stability [6] | inhibition [7] | SMILES | Activity [4] | Activity [5] [%] |
| --- | --- | --- | --- | --- | --- | --- | --- | --- | --- | --- | --- |
| 25 | > 100 | > 1.6 | > 200 | > 200 | 25 | > 200 | – | – | O=S(=O)(N[C@@H]1CCC[C@@H]1S)c1ccc(Oc2ccccc2)cc1 | – | – |
| 0.068 | 0.16 | 0.28 | > 100 | – | 0.43 | – | – | – | O=S(=O)(N[C@H]1CCC[C@H]1S)c1ccc(Oc2ccccc2)cc1 | – | – |
| 0.031 | 0.017 | 0.038 | > 100 | > 200 | 0.0046 | 2.1 | – | – | O=S(=O)(N[C@H]1CCC[C@@H]1S)c1ccc(Oc2ccccc2)cc1 | – | – |
| 0.01 | 0.01 | 0.042 | 36 | > 100 | 0.067 | – | – | – | O=S(=O)(N[C@@H]1CCC[C@H]1S)c1ccc(Oc2ccccc2)cc1 | – | – |
| – | – | – | > 200 | – | – | 50 | – | – | O=S(=O)(N[C@H]1CNC[C@@H]1S)c1ccc(Oc2ccccc2)cc1 | – | – |
| – | – | – | 4.1 | – | – | 6.3 | – | – | O=S(=O)(N[C@@H]1CNC[C@H]1S)c1ccc(Oc2ccccc2)cc1 | – | – |
| 0.0062 | – | 0.0057 | 0.091 | 0.99 | 0.014 | 0.099 | – | – | CNC(=O)[C@H](Cc1ccccc1)NC(=O)[C@@H](CC(C)C)S[C@H]1CN(C(C)=O)C[C@H]1S (mixture of isomers) | – | – |
| 0.07 | – | 0.0049 | 0.05 | 0.3 | 0.017 | 0.11 | – | – | CNC(=O)[C@H](Cc1ccccc1)NC(=O)[C@@H](CC(C)C)S[C@H]1CN(C(=O)CN2C(=O)c3ccccc3C2=O)C[C@H]1S (mixture of isomers) | – | – |
| 0.006 | – | 0.0039 | 0.012 | 0.031 | 0.0085 | 0.075 | – | – | CNC(=O)[C@H](Cc1ccccc1)NC(=O)[C@@H](CC(C)C)S[C@H]1CN(C(=O)CCCN2C(=O)c3ccccc3C2=O)C[C@H]1S (mixture of isomers) | – | – |
| 0.007 | – | 0.00098 | 0.011 | 0.0019 | 0.0017 | 0.052 | – | – | CNC(=O)[C@H](Cc1ccccc1)NC(=O)[C@@H](CC(C)C)S[C@H]1CN(C(=O)CCCCCN2C(=O)c3ccccc3C2=O)C[C@H]1S (mixture of isomers) | – | – |
| 0.31 | – | 0.0053 | 0.23 | 4.1 | 0.2 | 0.26 | – | – | CNC(=O)[C@H](Cc1ccccc1)NC(=O)[C@@H](CC(C)C)S[C@H]1CNC[C@H]1S (mixture of isomers) | – | – |
| – | – | – | > 12 | – | – | – | – | – | O=C(NCCN1C(=O)c2ccccc2C1=O)N1C[C@H](NS(=O)(=O)c2ccc(Oc3ccccc3)cc2)[C@@H](S)C1 (racemic) | <= 20% | – |
| 0.41 | 0.2 | 0.97 | > 20 | – | 0.81 | > 100 | – | – | O=S(=O)(N[C@@H]1CCC[C@@H]1S)c1ccc(Oc2ccccc2)cc1 (racemic) | – | – |
| 3 | 3.4 | 9.6 | > 50 | > 200 | 7.2 | > 20 | – | – | O=S(=O)(N[C@H]1CCC[C@@H]1S)c1ccccc1 (racemic) | – | – |
| 1.2 | 0.23 | 0.63 | – | 10 | 0.24 | 10 | – | – | O=S(=O)(N[C@H]1CCC[C@@H]1S)c1ccc(-c2ccccc2)cc1 (racemic) | – | – |
| 0.018 | 0.015 | 0.025 | > 20 | – | 0.018 | 3.4 | Stable | – | O=S(=O)(N[C@H]1CCC[C@@H]1S)c1ccc(Oc2ccccc2)cc1 (racemic) [listing 1 of 2 here] | <= 20% | 40 |
| > 200 | 100 | 200 | > 200 | > 200 | 50 | > 200 | – | – | O=S(=O)(N[C@H]1CCC[C@@H]1O)c1ccc(Oc2ccccc2)cc1 (racemic) | – | – |
| > 25 | 28 | 4.3 | 5.7 | > 200 | 5.7 | > 200 | – | – | O=C(N[C@H]1CCC[C@@H]1S)c1ccc(Oc2ccccc2)cc1 (racemic) | – | – |
| – | – | – | > 25 | – | – | 25 | – | – | O=S(=O)(N[C@H]1CNC[C@@H]1S)c1ccc(Oc2ccccc2)cc1 (racemic) | – | – |
| – | – | – | > 25 | – | – | – | Stable | – | NC(=O)N1C[C@H](NS(=O)(=O)c2ccc(Oc3ccccc3)cc2)[C@@H](S)C1 (racemic) | <= 20% | – |
| – | – | 0.0011 | > 25 | – | – | – | – | – | CN([C@H]1CN(C(N)=O)C[C@@H]1S)S(=O)(=O)c1ccc(Oc2ccccc2)cc1 (racemic) | – | – |
| – | – | – | – | – | – | > 6 | Stable | – | CC(=O)NCCCCCC(=O)N1C[C@H](NS(=O)(=O)c2ccc(Oc3ccccc3)cc2)[C@@H](S)C1 (racemic) | <= 20% | – |
| 0.0066 | – | 0.0036 | – | – | 0.0031 | > 3 | Stable | Active | Cl.NCCCCCC(=O)N1C[C@H](NS(=O)(=O)c2ccc(Oc3ccccc3)cc2)[C@@H](S)C1 (racemic) | <= 20% | – |
| 85 | > 200 | 30 | > 100 | > 100 | 7 | > 50 | – | – | NCCCCCC(=O)N1C[C@H](NS(=O)(=O)c2ccc(Oc3ccccc3)cc2)[C@@H](O)C1 (racemic) | – | – |
| – | – | – | – | – | – | – | – | Active | O=S(=O)(N[C@H]1CCC[C@@H]1S)c1ccc(Oc2ccccc2)cc1 (racemic) [listing 2 of 2 here] | – | – |
